Source: PubChem (several laboratories)
Apaf-1 inh: inhibitors of human Apaf-1 apoptosome. O14727. 330,000 compounds, 0.71% hits. AID 489030. inhibition, % at 20 µM. reconstituted apoptosome caspase-3 activity, DEVD-Rh110 fluorescence; active means inhibition of at least 40% at 20 µM;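 further: plate controls were DMSO wells for no effect and DEVD-CHO caspase inhibitor wells for full effect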
Target sequence (O14727 whole entry, looked up): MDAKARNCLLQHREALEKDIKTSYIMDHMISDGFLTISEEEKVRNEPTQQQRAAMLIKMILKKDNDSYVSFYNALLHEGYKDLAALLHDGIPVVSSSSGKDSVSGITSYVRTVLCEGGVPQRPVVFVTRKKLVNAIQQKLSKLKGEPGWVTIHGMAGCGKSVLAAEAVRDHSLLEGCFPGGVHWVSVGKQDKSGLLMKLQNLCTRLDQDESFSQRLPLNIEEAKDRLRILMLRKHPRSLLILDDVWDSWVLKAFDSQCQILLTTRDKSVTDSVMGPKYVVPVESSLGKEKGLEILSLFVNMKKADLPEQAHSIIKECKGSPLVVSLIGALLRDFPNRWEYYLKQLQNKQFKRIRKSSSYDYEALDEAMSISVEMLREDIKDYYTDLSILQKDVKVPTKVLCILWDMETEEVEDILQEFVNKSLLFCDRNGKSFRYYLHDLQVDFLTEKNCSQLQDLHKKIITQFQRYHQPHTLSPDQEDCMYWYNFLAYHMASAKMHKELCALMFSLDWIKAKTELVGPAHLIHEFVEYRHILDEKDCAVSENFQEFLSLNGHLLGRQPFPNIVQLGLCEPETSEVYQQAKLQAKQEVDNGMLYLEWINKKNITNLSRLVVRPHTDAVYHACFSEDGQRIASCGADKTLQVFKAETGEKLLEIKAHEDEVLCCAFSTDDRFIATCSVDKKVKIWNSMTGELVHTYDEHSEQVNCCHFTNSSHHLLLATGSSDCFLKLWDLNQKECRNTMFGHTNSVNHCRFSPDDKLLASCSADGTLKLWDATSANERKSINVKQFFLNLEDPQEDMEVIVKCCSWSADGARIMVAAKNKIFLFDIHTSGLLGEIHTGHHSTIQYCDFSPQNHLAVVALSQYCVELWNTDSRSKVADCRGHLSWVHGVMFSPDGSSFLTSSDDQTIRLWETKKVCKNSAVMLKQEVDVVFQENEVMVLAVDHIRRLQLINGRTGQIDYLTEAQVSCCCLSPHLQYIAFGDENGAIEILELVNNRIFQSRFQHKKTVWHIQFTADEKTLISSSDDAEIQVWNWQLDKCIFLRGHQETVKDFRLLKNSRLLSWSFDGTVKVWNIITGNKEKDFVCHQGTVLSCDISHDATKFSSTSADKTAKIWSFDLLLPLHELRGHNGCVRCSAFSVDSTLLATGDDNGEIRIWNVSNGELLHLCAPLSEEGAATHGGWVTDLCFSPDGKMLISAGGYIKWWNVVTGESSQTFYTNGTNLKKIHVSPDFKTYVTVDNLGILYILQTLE
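Material: cell-free apoptosome with Apaf-1, procaspase-3 and caspase-9; Buffer or medium: Hepes pH 7.5 with detergent and BSA; Reagent: cytochrome c trigger plus (Z-DEVD)2-Rh110 caspase-3 substrate; Times: compound with Apaf-1, dATP, procaspase-3 30 min, then 50 min reaction, room temperature; Technique: Rh110 fluorescence intensity.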
PAD4 FP inh: blocks human protein arginine deiminase 4; inhibition, % at 6.36 µM; Q9UM07; recombinant PAD4, RCA probe fluorescence polarization; 330,000 compounds, 0.41% hits;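 active means percent inhibition above a cutoff equal to the mean of all tested compounds plus 3 SD, cut at about 15% in these data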;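 further: 0% = PAD4 with RCA probe and DMSO and 100% = probe without PAD4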
TDP2 inh: blocks human TDP2 phosphodiesterase activity. recombinant TDP2, T5PNP hydrolysis, p-nitrophenol absorbance 415 nm. inhibition, % at 12.8 µM. 370,000 compounds, 0.34% hits;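 active means inhibition above the mean of all tested compounds plus 3 SD, set per campaign, cut at about 25% in these data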;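 further: 0% = DMSO with enzyme and 100% = buffer with substrate but no TDP2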
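Test system: human TDP2 enzyme; Input: 120 nM TDP2 per well; Buffer or medium: Mg2+-containing Tris-HCl buffer, pH 7.5; Reagent: 5 mM T5PNP; Dosing: 12.8 µM single point, 1% DMSO; Incubation: reaction 2 h, 37 °C; Detection: p-Nitrophenol epi absorbance; Read-out: % inhibition relative to enzyme-containing and enzyme-free wells; Replicates: single well per compound.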
TCR-CD3 inh: inhibitors of human TCR-CD3 interaction | TAMRA-labeled TCR probe fluorescence, biochemical | inhibition, % at 9.4 µM | 360,000 compounds, 0.37% hits | AID 651800; in the data active means inhibition above about 19%;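 further: recombinant mutant TCR 2C K166C tagged with TAMRA read by polarization; 0% = receptor in buffer alone and 100% = receptor with positive control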
SIAE primary: inhibitors of human sialic acid acetylesterase SIAE. 370,000 compounds, 0.69% hits. inhibition, % at 9.66 µM. SIAE FP-Rh probe binding, fluorescence polarization;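 active means inhibition above a cutoff: mean of compounds within the control limits plus 3 SD of those, cut at about 17% in these data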;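 further: 0% = plate median of compound wells and 100% = probe without SIAE protein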
GSTO1 inh: blocks human GSTO1 in RBBP9 counter-screen. P78417. recombinant GSTO1, activity-based probe fluorescence polarization. inhibition, % at 5.96 µM. 300,000 compounds, 1.1% hits;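 active means inhibition above the campaign mean inhibition plus 3 SD, cut at about 35% in these data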;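 further: 0% = GSTO1-1 with DMSO and 100% = wells lacking GSTO1-1 enzyme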
SIAE confirm: confirmation of human SIAE inhibitors. shares compounds with SIAE primary. SIAE FP-Rh activity-based probe, fluorescence polarization. inhibition, % at 9.66 µM. 2,300 compounds, 13% hits. AID 1117263;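 active means mean inhibition of the replicates above the hit cutoff set in the primary screen, cut at about 17% in these data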;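 further: 0% = SIAE with DMSO and probe and 100% = probe without SIAE; inhibitors lower polarization as more probe stays unbound to SIAE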
Active calls of the source: *; nt = not tested or not shown. Shown are actives, neighbours in structure and some others; about 2.4% of the full set was active somewhere.

SMILES | Apaf-1 inh | PAD4 FP inh | TDP2 inh | TCR-CD3 inh | SIAE primary | GSTO1 inh | SIAE confirm
O=C(COC(=O)c1cccnc1)c1ccc(Cl)cc1 | -23.5 | 0.4 | 6.7 | -4.0 | 18.0* | 20.7 | -4.0
O=C(N/C(=C/c1cccs1)C(=O)N1CCOCC1)c1cccs1 | -14.5 | -3.0 | -13.7 | -7.0 | 2.7 | 3.6 | nt
COC(=O)c1cc(C(=O)c2cc(F)ccc2O)cn2c(=O)c3c(C)c(C)sc3nc12 | -16.3 | -3.4 | 9.8 | -4.8 | -15.2 | 10.0 | nt
Cc1cc(C(=O)COC(=O)c2ccc[nH]c2=O)c(C)n1-c1ccccc1 | -3.1 | 0.3 | -15.7 | -2.0 | 4.1 | 4.3 | nt
COC(=O)c1c(S(=O)(=O)NCc2ccccc2)sc(C(=O)O)c1C | -0.3 | 6.1 | 3.2 | -4.4 | 8.2 | 5.4 | nt
COc1cc(CNc2ccc3[nH]c(=O)[nH]c3c2)cc(Br)c1OCc1ccccc1F | 5.2 | nt | 14.7 | -1.1 | 21.4* | nt | 12.8
CCOc1ccc(/C=N/Nc2cc(N3CCOCC3)nc(C)n2)c(O)c1 | 7.4 | -2.7 | 5.0 | -11.1 | 31.3* | 8.0 | 26.2*
COc1ccc(C(=O)Oc2ccc3c(C)cc(=O)oc3c2C(C)=O)cc1 | -9.7 | -0.9 | -5.2 | -2.5 | 17.4* | -2.1 | -0.7
Cc1ccc(S(=O)(=O)NC2=C(N3CCN(Cc4ccccc4)CC3)C(=O)c3ccccc3C2=O)cc1 | 3.1 | -5.0 | 0.8 | 1.0 | -4.5 | 6.0 | nt
CN(C)S(=O)(=O)c1cc(NC(=O)COC(=O)Cc2cccc3ccccc23)ccc1Cl | 3.5 | 3.4 | -15.2 | 4.9 | -68.0 | -5.5 | nt
Cc1ccc(NC(=O)CSc2ccccc2)cc1S(=O)(=O)N1CCCCC1 | 9.4 | -2.1 | -17.1 | -1.7 | -4.6 | nt | nt
CCc1noc(C)c1C(=O)N1CCN(S(=O)(=O)c2ccc(C(C)=O)cc2)CC1 | 6.9 | -1.2 | 1.0 | 7.8 | 4.3 | 9.0 | nt
CNC(=O)c1ccc(-c2sc3nc(N4CCOCC4)c4c(c3c2N)CCCC4)o1 | 31.0 | -1.9 | 3.0 | 0.8 | 21.9* | -0.7 | 4.9
O=c1oc2cc(O)ccc2cc1-c1nc2c(s1)CCc1ccccc1-2 | nt | 2.2 | 8.1 | -0.2 | 18.9* | 6.7 | -6.6
Cc1nc(N)sc1-c1csc(Nc2cccc(O)c2)n1 | -12.4 | -10.6 | -8.9 | 4.5 | 17.4* | 8.1 | -2.6
O=C1CCc2ccccc2N1Cc1ccccc1 | 4.3 | 1.9 | 5.9 | 7.1 | 17.9* | 3.6 | 0.4
CS(=O)(=O)N(CC(=O)NCCSCc1c(F)cccc1Cl)c1ccc2c(c1)OCO2 | 6.8 | -6.2 | 6.3 | -7.2 | 18.3* | 4.6 | 6.9
O=C(NC(=S)NNC(=O)c1cccs1)c1ccco1 | -1.1 | 0.3 | 16.5 | 8.2 | 19.2* | 1.7 | 2.6
O=C(Nc1nc2ccccc2[nH]1)C12CC3CC(CC(C3)C1)C2 | 9.1 | -2.2 | 1.1 | 1.7 | 17.5* | 9.6 | -4.9
O=C1NN(c2cccc(Br)c2)C(=O)/C1=C/c1cccs1 | 11.2 | -3.0 | -3.2 | -1.4 | 6.2 | -0.1 | nt
CCOC(=O)CC(=O)CSc1nc2c(sc(=S)n2-c2ccc(OCC)cc2)c(=O)[nH]1 | 8.8 | -1.7 | 12.2 | -3.1 | 20.3* | 13.9 | -1.6
O=C(N/N=C\c1c(O)ccc2ccccc12)c1cncc(Br)c1 | -4.7 | 0.9 | -9.1 | 1.4 | 30.9* | 12.6 | 5.6
CC1(C)C[C@H](O)[C@@]23C[C@@H](OC2=O)[C@]2(C)C(=CCC4[C@@]5(C)CC[C@H](O)C(C)(C)C5CC[C@]42C)[C@@H]3C1 (stereo not given in full) | 12.4 | -5.3 | nt | nt | nt | -6.3 | nt
CC1=CC(=O)C(C(C)C)=C/C1=N\OS(=O)(=O)c1ccc(F)cc1 | nt | nt | 1.6 | nt | 7.8 | nt | nt
Cc1cc2c(cc1C)NC1=C(N2)OC(c2cccc(O)c2)C1=O (stereo not given) | 2.9 | -3.2 | -0.9 | -3.8 | 27.7* | 1.4 | -10.0
SMILES | Apaf-1 inh | PAD4 FP inh | TDP2 inh | TCR-CD3 inh | SIAE primary | GSTO1 inh | SIAE confirm
Oc1ccccc1Nc1nc(NCc2ccccc2)c2ccccc2n1 | 5.5 | -3.7 | -4.9 | 4.0 | 20.7* | -7.3 | 6.2
COc1ccc(NC(=O)N2CCCC2C(=O)NC23CC4CC(CC(C4)C2)C3)cc1 (stereo not given) | 6.4 | -6.0 | -7.1 | -1.9 | 7.2 | 8.3 | nt
CC(=O)O[C@H](CC(=O)O)C[N+](C)(C)C | -10.4 | -1.8 | -2.3 | -0.8 | 8.8 | 1.3 | nt
Cc1cc(C(=O)CCC(=O)Nc2ccc(C(N)=O)cc2)c(C)s1 | nt | nt | -5.3 | -2.5 | 7.4 | nt | nt
CC(=O)Oc1cc(C)c(Cl)c2c(OC(C)=O)cc(C(C)=O)c(O)c12 | nt | nt | 6.7 | 10.9 | 36.4* | nt | 18.3*
COc1cccc(-c2noc(C(C)n3nc(C)c([N+](=O)[O-])c3C)n2)c1 (stereo not given) | 2.5 | 5.6 | -20.6 | 0.0 | 34.4* | 3.6 | -0.6
CC(CCc1ccccc1)NC(=O)CSc1cccc[n+]1[O-] (stereo not given) | 3.2 | 0.9 | 11.0 | 9.0 | 18.9* | 11.7 | -0.1
CCN1CCN(Cc2nc3ccc([N+](=O)[O-])cc3c(=O)n2-c2ccc(OC)cc2OC)CC1 | -1.4 | -3.1 | -7.8 | -9.8 | 19.1* | -1.0 | -0.1
COc1ccc(Nc2nc(N)c([N+](=O)[O-])c(NCc3ccccc3)n2)cc1 | 11.2 | -3.2 | 8.4 | 3.5 | 23.8* | 4.8 | 5.0
CC(=O)N1N=C(C)CC1c1ccc(OCc2ccccc2)cc1 (stereo not given) | -4.8 | -0.8 | 1.9 | 9.8 | 7.1 | 6.1 | nt
Cc1nn(Cc2ccc(F)cc2)c(C)c1NC(=O)c1cc(-c2ccco2)on1 | 15.2 | -30.0 | nt | nt | nt | -9.2 | nt
CN(C)c1cccc2c(S(=O)(=O)NC(=O)[C@H]3O[C@@H](n4ccc(=O)[nH]c4=O)[C@H](O)[C@@H]3O)cccc12 | nt | nt | -0.3 | 8.8 | 36.0* | nt | 45.5*
CCOc1ccc(OCC)c(NC(=O)Nc2ccc3c(c2)N(C)C(=O)CS3)c1 | 12.7 | -2.6 | -11.4 | 4.0 | 21.8* | -12.9 | 1.1
COc1ccc(C)cc1N(CC(=O)N1CCCC1)S(C)(=O)=O | -7.2 | -1.0 | -2.5 | -2.1 | 17.5* | 7.0 | -0.7
COc1cc2nc(N3CCN(c4cc(C)ccc4C)CC3)nc(N)c2cc1OC | 29.2 | 6.7 | -2.0 | -2.6 | 12.2 | 2.9 | nt
CCOc1ccc(S(=O)(=O)n2cnc(C)c2)cc1 | 0.8 | -1.0 | 15.0 | -0.5 | 17.1* | -0.2 | 4.8
O=C(C1CC1)N1CCN(c2ccc(O)cc2)CC1 | -1.5 | -3.7 | -6.4 | 1.3 | 18.9* | 3.3 | 4.0
COc1ccc(CCN(C)C(=O)Cc2ccc(-c3ccccc3)cc2)cc1OC | 23.7 | -5.7 | 5.0 | 2.3 | 1.6 | -0.3 | nt
COC(=O)C(Cc1c[nH]c2ccccc12)NC(=O)c1cncc(Br)c1 (stereo not given) | -1.4 | 0.6 | 2.8 | -3.8 | 20.3* | -1.7 | 0.6
CC(C)=C1C2CCC1C(C(=O)NCCc1ccccc1)C2C(=O)O (stereo not given) | 19.1 | -3.8 | 12.2 | 4.7 | 21.4* | -2.5 | -2.0
CCOC(=O)c1sc2nc(C)cc(C)c2c1N | -5.4 | 2.7 | -4.7 | 6.8 | -6.6 | 8.4 | nt
